Tests used:
[1] = folding enthalpy; higher = less favourable; fluorescence melt of hairpins on a sequencing array, two-state fit; details: sodium 0.088 M
Summary of the method: (§1)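 Cy3 fluorescence of library hairpins on a sequenced MiSeq flow cell, with annealed Cy3 and quencher oligos, was imaged in 50 mM Na-HEPES pH 8.0, 25 mM NaCl in 2.5 °C steps up to 60 °C. Signals were normalised to pre-quench Cy3 and to control variants. Melting temperature and folding enthalpy came from bootstrapped two-state fits, inverse-variance combined over four replicates. Fitted temperatures were raised by 9.35 °C to match UV melts.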

[2] = melting temperature; fluorescence melt of hairpins on a sequencing array, two-state fit, raised by 9.35 °C to match UV melts; details: sodium 0.088 M
Summary of the method: as §1

Row | Sequence | folding enthalpy [1] | Tm [2]
1 | GAGCGCCGAAAGGCACTC (((.(((....))).))) | -84.7 kJ/mol | 56.4 °C
2 | GAGCGCCGAAAGGCCTC (((.(((....)))))) | -61.1 kJ/mol | 59.8 °C
3 | GAGCGCGAAAGCGAGCTC ((((((....)))..))) | -87.4 kJ/mol | 58.3 °C
4 | GAGCGCGAAAGCGGACTC ((((((....)))..))) | -57.2 kJ/mol | 52.3 °C
5 | GAGCGCGAAAGCGGCTC ((((((....))).))) | -86.1 kJ/mol | 67.8 °C
6 | GAGCGCGAAAGCGTCCTC ((((((....)))..))) | -42 kJ/mol | 42.2 °C
7 | GAGCGCGAAAGCGTTCTC ((((((....)))..))) | -75.9 kJ/mol | 66.8 °C
8 | GAGCGCGGAAACGCACTC (((.(((....))).))) | -101 kJ/mol | 59 °C
9 | GAGCGCGGAAACGTGCTC ((((.((....)).)))) | -135 kJ/mol | 65.6 °C
10 | GAGCGGCGAAAGCCTCTC (((.(((....))).))) | -85.6 kJ/mol | 51.7 °C
11 | GAGCGGGGAAACTCGCTC (((((.(....).))))) | -160 kJ/mol | 60.4 °C
12 | GAGCTACGAAAGTAACTC (((.(((....))).))) | -107 kJ/mol | 42.3 °C
13 | GAGCTAGGAAACCAGCTC (((((.(....).))))) | -164 kJ/mol | 46.3 °C
14 | GAGCTCCCGAAAGGGCTC (((..(((....)))))) | -74.1 kJ/mol | 44.4 °C
15 | GAGCTGCGAAAGCACCTC (((.(((....))).))) | -71 kJ/mol | 39.7 °C
16 | GAGCTTGGAAACAAGCCC (.(((((....))))).) | -55.2 kJ/mol | 42.8 °C
17 | GAGCTTGGAAACAAGTTC ((.((((....)))).)) | -109 kJ/mol | 44.1 °C
18 | GAGGAACGAAAGTTCTC (((.(((....)))))) | -57 kJ/mol | 38.9 °C
19 | GAGGAACGAAAGTTTCTC (((.(((....))).))) | -150 kJ/mol | 49.9 °C
20 | GAGGAAGGAAACTCCCTC ((((.((....)).)))) | -105 kJ/mol | 32.1 °C
21 | GAGGAAGGAAACTTCCTC (((((((....))))))) | -149 kJ/mol | 59 °C
22 | GAGGACGAAAGTCAACTC ((((((....)))..))) | -82.6 kJ/mol | 38.2 °C
23 | GAGGACGCGAAAGCGCTC (((..(((....)))))) | -54.1 kJ/mol | 36.9 °C

Row | Sequence | folding enthalpy [1] | Tm [2]
24 | GAGGACGGAAACGTCCCC (.(((((....))))).) | -43.5 kJ/mol | 42.3 °C
25 | GAGGAGGGAAACCCCCTC ((((.((....)).)))) | -109 kJ/mol | 46.5 °C
26 | GAGGAGGGAAACCTCCCC (.(((((....))))).) | -49.2 kJ/mol | 40.9 °C
27 | GAGGAGGGAAACCTTCTC (((.(((....))).))) | -114 kJ/mol | 42.7 °C
28 | GAGGATCCGAAAGGACTC (((..(((....)))))) | -55.6 kJ/mol | 30.6 °C
29 | GAGGATGGAAACGTCTTC ((.((.(....).)).)) | -54.9 kJ/mol | 32.9 °C
30 | GAGGCAGGAAACTGTCTC (((.(((....))).))) | -143 kJ/mol | 50.2 °C
31 | GAGGCCACGAAAGTGCTC (((..(((....)))))) | -45.7 kJ/mol | 32 °C
32 | GAGGCCGAAAGGCCCTC ((((((....))).))) | -38.3 kJ/mol | 58 °C
33 | GAGGCCGAAAGGCTCTC ((((((....))).))) | -75 kJ/mol | 54.7 °C
34 | GAGGCCGAAAGGCTTCTC ((((((....)))..))) | -79.7 kJ/mol | 54.9 °C
35 | GAGGCCGGAAACAGCCCC (.(((.(....).))).) | -44.1 kJ/mol | 27.2 °C
36 | GAGGCCGGAAACAGCCTC (((((.(....).))))) | -115 kJ/mol | 50.2 °C
37 | GAGGCCGGAAACGACCCC (.((.((....)).)).) | -82.3 kJ/mol | 30.6 °C
38 | GAGGCCGGAAACGGCTTC ((.((((....)))).)) | -70.8 kJ/mol | 55.9 °C
39 | GAGGCGACGAAAGTCCTC (((..(((....)))))) | -52.6 kJ/mol | 38.1 °C
40 | GAGGCGCCGAAAGGCCTC (((..(((....)))))) | -55.8 kJ/mol | 44.3 °C
41 | GAGGCTGGAAACAGCTTC ((.((((....)))).)) | -82.9 kJ/mol | 49 °C
42 | GAGGCTGGAAACGGCCTC (((((.(....).))))) | -194 kJ/mol | 59.6 °C
43 | GAGGCTGGAAACGGTCTC (((.(.(....).).))) | -119 kJ/mol | 39.6 °C
44 | GAGGGAACGAAAGTTCTC (((..(((....)))))) | -57.1 kJ/mol | 37.7 °C
45 | GAGGGACGAAAGTCCTC (((.(((....)))))) | -49.2 kJ/mol | 48.9 °C
46 | GAGGGACGAAAGTCTCTC (((.(((....))).))) | -136 kJ/mol | 55.4 °C

Row | Sequence | folding enthalpy [1] | Tm [2]
47 | GAGGGAGGAAACTCCTTC ((.((((....)))).)) | -82.5 kJ/mol | 38.3 °C
48 | GAGGGAGGAAACTCTCTC (((.(((....))).))) | -103 kJ/mol | 44.2 °C
49 | GAGGGAGGAAACTTCCTC ((((.((....)).)))) | -107 kJ/mol | 45.6 °C
50 | GAGGGCCCGAAAGGGCTC (((..(((....)))))) | -34.4 kJ/mol | 43.9 °C
51 | GAGGGCGAAAGCCACTC ((((((....))).))) | -57.4 kJ/mol | 53.4 °C
52 | GAGGGCGAAAGCCCCTC ((((((....))).))) | -40 kJ/mol | 57.1 °C
53 | GAGGGCGAAAGCCGTCTC ((((((....)))..))) | -85.4 kJ/mol | 59 °C
54 | GAGGGCGAAAGCCTGCTC ((((((....)))..))) | -51.8 kJ/mol | 42.5 °C
55 | GAGGGCGGAAACGTCCTC ((((.((....)).)))) | -197 kJ/mol | 59.1 °C
56 | GAGGGGAAACCCTC (((((....))))) | -103 kJ/mol | 54 °C
57 | GAGGGGCGAAAGCCCTC (((.(((....)))))) | -42.4 kJ/mol | 55.5 °C
58 | GAGGGGGGAAACCCTCTC (((.(((....))).))) | -116 kJ/mol | 53.7 °C
59 | GAGGGGGGAAACTCCCTC (((((.(....).))))) | -143 kJ/mol | 53.2 °C
60 | GAGGGTACGAAAGTACTC (((..(((....)))))) | -49.7 kJ/mol | 36.9 °C
61 | GAGGGTGGAAACACCCCC (.(((((....))))).) | -44.8 kJ/mol | 44.8 °C
62 | GAGGGTGGAAACACCTTC ((.((((....)))).)) | -66.4 kJ/mol | 47 °C
63 | GAGGGTGGAAACATCCTC ((((.((....)).)))) | -162 kJ/mol | 50.5 °C
64 | GAGGTAACGAAAGTTCTC (((..(((....)))))) | -46.4 kJ/mol | 29 °C
65 | GAGGTACCGAAAGGTCTC (((..(((....)))))) | -73.1 kJ/mol | 31.4 °C
66 | GAGGTAGAAATACCTC ((((((....)))))) | -140 kJ/mol | 50.2 °C
67 | GAGGTAGGAAACCACCTC (((((.(....).))))) | -130 kJ/mol | 42.2 °C
68 | GAGGTAGGAAACTGCTTC ((.(.((....)).).)) | -65.2 kJ/mol | 26.7 °C
69 | GAGGTCCCGAAAGGGCTC (((..(((....)))))) | -57.2 kJ/mol | 37.6 °C

Row | Sequence | folding enthalpy [1] | Tm [2]
70 | GAGGTCCGAAAGGACTC (((.(((....)))))) | -49.9 kJ/mol | 47.9 °C
71 | GAGGTCCGAAAGGATCTC (((.(((....))).))) | -158 kJ/mol | 59.6 °C
72 | GAGGTGGGAAACCACCTC (((((((....))))))) | -130 kJ/mol | 69.2 °C
73 | GAGGTGGGAAACCGTCTC (((..((....))..))) | -34.4 kJ/mol | 31.1 °C
74 | GAGGTGGGAAACTACCTC (((((.(....).))))) | -172 kJ/mol | 49.7 °C
75 | GAGGTTGGAAACAATCTC (((.(((....))).))) | -148 kJ/mol | 44.1 °C
76 | GAGTAAGGAAACTTACTC (((((((....))))))) | -180 kJ/mol | 52.1 °C
77 | GAGTAAGGAAACTTGCTC (((.(((....))).))) | -116 kJ/mol | 40.3 °C
78 | GAGTACACGAAAGTGCTC (((..(((....)))))) | -62.2 kJ/mol | 33.7 °C
79 | GAGTACGAAAGTAACCTC ((((((....)))..))) | -61.7 kJ/mol | 27.8 °C
80 | GAGTACGAAAGTATCCTC ((((((....)))..))) | -73.8 kJ/mol | 25.4 °C
81 | GAGTACGAAAGTATGCTC ((((((....)))..))) | -87.2 kJ/mol | 31.5 °C
82 | GAGTACGCGAAAGCGCTC (((..(((....)))))) | -42 kJ/mol | 34.6 °C
83 | GAGTAGCGAAAGCTGCTC (((.(((....))).))) | -153 kJ/mol | 60.1 °C
84 | GAGTAGGGAAACCTGCTC (((.(((....))).))) | -144 kJ/mol | 48.5 °C
85 | GAGTCAGGAAACTGATTC ((.((((....)))).)) | -113 kJ/mol | 39.8 °C
86 | GAGTCCCGAAAGGGGCTC (((.(((....))).))) | -121 kJ/mol | 69.2 °C
87 | GAGTCCCGAAAGGGTCTC (((.(((....))).))) | -128 kJ/mol | 53 °C
88 | GAGTCCGAAAGGAAACTC ((((((....)))..))) | -81.3 kJ/mol | 40.2 °C
89 | GAGTCCGAAAGGAAGCTC ((((((....)))..))) | -73.7 kJ/mol | 37.4 °C
90 | GAGTCCGAAAGGACACTC ((((((....)))..))) | -52.4 kJ/mol | 54.4 °C
91 | GAGTCCGAAAGGACCTC ((((((....))).))) | -55.1 kJ/mol | 54.5 °C

— the array DNA melting data of Ke et al. (doi:10.1101/2024.01.08.574731)
